Bioassay records from PubChem BioAssay.
Shown is part of a subset that was picked to be rich in hits.
CHOP inhibitor: inhibitors of CHOP induction in ER stress response | CHO-K1 CHOP-promoter luciferase, tunicamycin-induced, 15-18 h | inhibition, % at 10 µM | hit rate 3.8% among 220,000 | AID 2732;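 active means compounds that reduced the stress-induced luciferase reporter signal by more than about 70% of percent inhibition, limit read from the data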;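 further: 0% = tunicamycin plus vehicle and 100% = wells without tunicamycin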
UPR CHOP act: activators of apoptotic arm of unfolded protein response (CHOP) | activation, % at 10 µM | CHO-CHOP luciferase reporter, UPR activation, luminescence; percent of tunicamycin response over DMSO baseline | AID 449763 | hit rate 0.34% among 330,000;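 active means at 10 µM dose, activation of 40% or more, normalized to positive control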;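 further: 100% = tunicamycin at 10 µg/mL and 0% = DMSO alone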
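Assay system: CHO-CHOP cells, stable luciferase reporter of PERK-eIF2a-CHOP signalling / Buffer or medium: F12 plus 10% serum / Compound dosing: one dose, 10 µM in 0.5% DMSO / Times: 6 h compound treatment, 37 °C / Technique: luciferase luminescence / Read-out: % reporter activation, DMSO baseline versus tunicamycin full activation / Benchmarks: tunicamycin and DMSO controls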
Dynein cargo inh: dynein cargo transport inhibition; 3617.4 mouse cells, GR-EGFP nuclear translocation imaging; test concentration mostly 20 µM; stimulated with dexamethasone, 1 µM; stronger effect = lower value; z-score, hits read low; hit rate 0.47% among 220,000; AID 1381;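 active means plate z-score of nuclear minus cytoplasmic receptor signal below a set negative limit, without overly bright fluorescence or cell loss, cut at about -3.5 in these data, passing the limit was not always enough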;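 further: z-score of nuclear minus cytoplasmic ring GR-EGFP intensity difference per well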
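Buffer or medium: Induction medium lacking tetracycline, stripped serum | Also added: Dexamethasone agonist, 1.0 µM final, for 30 min | Timing: 48 h induction, 1 h compound, 30 min dex at 37 °C | Detection: Formaldehyde fixation, Hoechst nuclear stain, 10x automated fluorescence imaging | Measure: Nuclear versus cytoplasmic GR-EGFP signal, averaged per well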
UPR XBP1 act: activators of adaptive arm of unfolded protein response (XBP1) | CHO-XBP1 luciferase reporter, IRE1-XBP1 UPR activation, luminescence; percent of tunicamycin response, DMSO as zero | hit rate 0.33% among 330,000 | activation, % at 20 µM;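 active means versus positive control, 20 µM dose yields 30% or more activation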;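 further: 100% = tunicamycin at 10 µg/mL and 0% = DMSO only wells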
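Material: CHO cell line with stable XBP1 luciferase reporter; buffer or medium: F12 medium containing 10% fetal bovine serum; compound: single point, 20 µM final compound, 1% DMSO; incubation: 6 h treatment, 37 °C; measured by: glow luminescence from Steady-Glo reagent; evaluation: activation, % of tunicamycin; control set: tunicamycin high, DMSO low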
B2AR ag: human beta-2 adrenergic receptor agonism by FAP; P07550; response, % (concentration not given with the values); hit rate 0.43% among 340,000; Am2.2-beta2AR cells, FAP receptor internalization, flow cytometry;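 active means response above a set limit, near 3 SD of response in nonfluorescent compounds, cut at about 42% in these data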
Target sequence (P07550 whole entry, looked up): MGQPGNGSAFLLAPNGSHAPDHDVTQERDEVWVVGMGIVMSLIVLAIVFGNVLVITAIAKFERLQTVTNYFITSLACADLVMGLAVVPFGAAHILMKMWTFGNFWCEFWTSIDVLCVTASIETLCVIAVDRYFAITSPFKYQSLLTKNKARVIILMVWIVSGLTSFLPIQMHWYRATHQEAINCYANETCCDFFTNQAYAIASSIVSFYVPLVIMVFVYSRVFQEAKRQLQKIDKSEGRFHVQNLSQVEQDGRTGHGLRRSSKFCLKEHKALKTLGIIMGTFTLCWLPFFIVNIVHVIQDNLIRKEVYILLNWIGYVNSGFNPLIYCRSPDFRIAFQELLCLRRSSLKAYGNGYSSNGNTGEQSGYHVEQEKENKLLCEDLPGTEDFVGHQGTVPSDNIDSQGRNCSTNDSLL
p-CIP stab down: compounds decreasing mouse p/CIP protein stability; Q05BA5; hit rate 0.01% among 290,000; F442A p/CIP-EGFP cells, EGFP fluorescence, 16 h; decrease of EGFP signal, % at 10 µM;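 active means EGFP signal decrease of at least 30% at 10 µM or well 3 SD below plate mean, unless failing retest; inactive means the rest, including hits failing retest or dose response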
B2AR ag CP1: human beta-2 adrenergic receptor agonism, cherry pick; shares compounds with B2AR ag; Am2.2-beta2AR cells, FAP surface receptor, flow cytometry; stronger effect = lower value; percent response (surface receptor), % at 10 µM; hit rate 25% among 1,100; AID 540358;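 active means surface receptor percent response at or below 58%, roughly 3 SD from nonfluorescent compounds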
B2AR FAP counter: counter-screen for beta-2AR agonists: fluorescence in Am2.2 cells. shares compounds with B2AR ag. FAP fluorogen flow cytometry, fluorescence counterscreen; stronger effect = lower value. calls only at 10 µM. 1,100 tested, under 10 active;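 active means percent response below a set limit in fluorescence channel 1 and below 50% in channel 8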
* marks the source's active call; other numbers are inactive results.

CCOC(=O)COc1ccc2nsnc2c1 was read as CHOP inhibitor 13.2, UPR CHOP act -0.7, Dynein cargo inh -1.14, UPR XBP1 act -3.6, B2AR ag 1.3 and p-CIP stab down -8.0.
For COc1cccc2sc3cc(C#CC4(O)CCCCC4)ccc3c(=O)c12 the results were UPR CHOP act 2.8, UPR XBP1 act -2.6, B2AR ag 50.2*, B2AR ag CP1 97.7 and B2AR FAP counter inactive.
For Clc1cccc(-c2nnc(SCc3nc4ccccc4[nH]3)n2Cc2ccco2)c1 the results were CHOP inhibitor 35.3, UPR CHOP act 0.1, Dynein cargo inh -1.1, UPR XBP1 act -0.8, B2AR ag 54.5*, p-CIP stab down -10.0, B2AR ag CP1 56.4* and B2AR FAP counter inactive.
For CCC(C)NC(=O)CC(NS(=O)(=O)c1ccc(NC(C)=O)cc1)C(C)C (stereo unspecified) the results were CHOP inhibitor 41.2, UPR CHOP act -0.5, Dynein cargo inh 0.00282, UPR XBP1 act 1.6, B2AR ag 6.4 and p-CIP stab down 0.9.
COc1ccc(CCNC(=O)Cn2ccc3c(OC)cccc3c2=O)cc1OC was read as CHOP inhibitor 0.0, UPR CHOP act 1.1, Dynein cargo inh -0.35, UPR XBP1 act -1.1, B2AR ag -4.2 and p-CIP stab down -3.5.
CCOc1ncccc1C(=O)Nc1ccc(-c2ccc3nnc(C)n3n2)cc1 was read as CHOP inhibitor 26.3, UPR CHOP act 1.4, Dynein cargo inh -0.711, UPR XBP1 act -1.3, B2AR ag 43.7*, p-CIP stab down 8.7, B2AR ag CP1 107.3 and B2AR FAP counter inactive.
`O=C1NN=C(c2ccc(Cl)cc2)CC1c1c[nH]c2ccccc12` (stereo unspecified) gave CHOP inhibitor 3.5, UPR CHOP act -2.0, Dynein cargo inh -0.993, UPR XBP1 act -4.8, B2AR ag 8.6 and p-CIP stab down -14.3.
For NC(=O)COC(=O)CCCSc1nc2ccccc2s1 the results were CHOP inhibitor 9.2, UPR CHOP act -0.2, Dynein cargo inh -1.32, UPR XBP1 act -1.4, B2AR ag 9.9 and p-CIP stab down 4.1.
Screening CCOc1ccc2nc(SCCNS(=O)(=O)c3ccccc3)sc2c1 returned CHOP inhibitor 55.8, UPR CHOP act -0.1, Dynein cargo inh -0.228, UPR XBP1 act 0.1, B2AR ag 60.5*, p-CIP stab down -4.7, B2AR ag CP1 102.2 and B2AR FAP counter inactive.
CCC(NC(=O)c1cc(COc2ccc(C)nc2)on1)c1ccc(C)cc1 (stereo unspecified) was read as UPR CHOP act -1.1, UPR XBP1 act -2.2, B2AR ag -2.6, p-CIP stab down -13.7, B2AR ag CP1 127.5 and B2AR FAP counter inactive.
O=C(Cn1c(=O)n(-c2ccccc2)c(=O)c2oc3ccccc3c21)Nc1ccccc1 was read as CHOP inhibitor 13.9, UPR CHOP act 1.1, Dynein cargo inh 0.216, UPR XBP1 act 0.9, B2AR ag -4.8 and p-CIP stab down -18.2.
Screening CCCNC(C)C(=O)Nc1ccccc1C (stereo unspecified) returned CHOP inhibitor 7.2, UPR CHOP act -2.2, UPR XBP1 act -4.6, B2AR ag -2.9, p-CIP stab down -0.8, B2AR ag CP1 114.5 and B2AR FAP counter inactive.
CN(CC(=O)N1CCN(c2ncccn2)CC1)S(=O)(=O)c1ccc(Cl)cc1 was read as CHOP inhibitor -15.0, UPR CHOP act 1.5, Dynein cargo inh -0.196, UPR XBP1 act -2.7, B2AR ag 111.7*, p-CIP stab down 3.8, B2AR ag CP1 27.7* and B2AR FAP counter inactive.
CC(C)Oc1ccc(CC2CCC(=O)N(C)C2=O)cc1 (stereo unspecified) was read as CHOP inhibitor -16.1, UPR CHOP act 2.0, Dynein cargo inh -0.597, UPR XBP1 act 0.2, B2AR ag 9.5 and p-CIP stab down 3.2.
